The list is not random: actives were taken first. Their share in the collection is about 1.6%.
PPC-1+TRAIL kill: compounds killing PPC-1 cancer cells with TRAIL present, primary screen, TRAIL potentiator project, ATPLite luminescence, uHTS. PPC-1 cells + TRAIL, ATPLite viability luminescence. cell killing (% activity), % at 4 µM or 5 µM. AID 1443, 2008. 0.41% of 220,000 active;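 active means cell killing above 50% in the first pass at 4 µM, then a duplicate retest at 5 µM averaging 50% or more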
FLuc act counter: FLuc activators, initial screening, artefact control for FLuc-dependent activation tests, biochemical, ATPlite luminescence; Luciferin 4-monooxygenase (Photinus pyralis), P08659; ATPlite luciferase biochemical, 10 min; 0 = ATP-free wells, 1 = DMSO control; activation factor at 10 µM; 200,000 tested, under 10 active;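 active means luciferase activation factor, scaled between plate controls, of at least 2 with compound at 10 µM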
Target sequence (P08659 whole entry, looked up): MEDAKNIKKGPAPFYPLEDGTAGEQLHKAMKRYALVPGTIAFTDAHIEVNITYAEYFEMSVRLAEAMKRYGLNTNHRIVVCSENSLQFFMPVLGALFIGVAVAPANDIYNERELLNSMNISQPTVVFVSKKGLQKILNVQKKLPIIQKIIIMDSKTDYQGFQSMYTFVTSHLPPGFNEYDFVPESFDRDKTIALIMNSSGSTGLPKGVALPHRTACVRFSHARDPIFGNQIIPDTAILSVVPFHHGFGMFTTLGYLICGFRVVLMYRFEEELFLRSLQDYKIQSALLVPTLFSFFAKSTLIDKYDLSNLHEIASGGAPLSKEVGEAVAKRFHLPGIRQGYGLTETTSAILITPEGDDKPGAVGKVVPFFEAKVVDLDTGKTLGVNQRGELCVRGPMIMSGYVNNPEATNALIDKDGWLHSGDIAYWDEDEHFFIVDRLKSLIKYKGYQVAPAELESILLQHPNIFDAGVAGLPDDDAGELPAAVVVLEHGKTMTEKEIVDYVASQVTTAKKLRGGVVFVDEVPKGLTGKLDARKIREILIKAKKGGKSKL
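Assay system: Luciferase/luciferin reagent mix; Medium: PBS as buffer for the ATP substrate; Dosing: test compounds dosed from 2 mM stocks in 100% DMSO; Times: 10 min, room temperature; Signal: luminescence from luciferase reaction; Read-out: luciferase activation; Controls: No-ATP low control, compound-free enzyme-plus-ATP high control.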
Platelet DG rel: inhibitors of platelet dense granule secretion, primary screen, cell-based, MLPCN, human platelets; human platelet-rich plasma, SFLLRN dense granule ATP release, luminescence; inhibition, %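 (compounds screened at 7.5 µM in platelet-rich plasma)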; 0.22% of 300,000 active;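 active means mean replicate score, as percent of positive control, at or above 50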
TRAIL sens C8: viability loss with TRAIL in NB7+C8 cells, primary screen, TRAIL sensitizer project, cell-based, ATPlite luminescence; inhibition (viability loss, TRAIL sensitization), % at 10 µM; 1% of 360,000 active; AID 624354, 2012;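 active means compounds causing at least 50% loss of cell viability in the single-dose screen, relative to plate controls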
FLuc inh counter: firefly luciferase enzyme inhibitors, primary screen, artefact control for luciferase-based inhibitor screens, biochemical, luminescence, ATPLite. Luciferin 4-monooxygenase (Photinus pyralis), P08659. 10 min. inhibition, % at 10 µM. 1.5% of 200,000 active. AID 1006, 2008;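 active means inhibition above about 50% when tested at 10 µM, limit read from the data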
Of the large screens only hits and unclear results are named; the others gave an inactive call.

COc1ccc(Cn2c(SCc3ccccc3C)nc3cc(OC)c(OC)cc3c2=N)cc1	TRAIL sens C8 86.1
Cc1cc(C)cc(CC(=O)N2CCC2(C)C(=O)NS(=O)(=O)c2ccc(Br)cc2)c1 (stereo not drawn)	none (no result: PPC-1+TRAIL kill, FLuc act counter, Platelet DG rel, FLuc inh counter)
CC(C)C(=O)Nc1ccc(-c2nc3cccnc3o2)cc1	FLuc inh counter 67
c1ccc2c(c1)CCN(C1=Nc3cccc4cccc1c34)C2	FLuc inh counter 51.8 (no result: Platelet DG rel)
O=C(CN1C(=O)c2ccccc2S1(=O)=O)c1ccc(Cl)cc1Cl	TRAIL sens C8 67.3 (no result: PPC-1+TRAIL kill, FLuc act counter, FLuc inh counter)
O=C(Nc1ccc2oc(-c3ccccc3F)nc2c1)c1ncn[nH]1	FLuc inh counter 53
CC(C)(C)NC(=O)C(c1ccccc1F)n1c(=O)c(-c2cc3ccccc3[nH]2)nc2ccccc21 (stereo not drawn)	none (no result: PPC-1+TRAIL kill, FLuc act counter, Platelet DG rel, FLuc inh counter)
CC(=O)Nc1cc(-c2cccc(NS(C)(=O)=O)c2)cn2c(-c3ccc(F)c(Cl)c3)cnc12	none (no result: PPC-1+TRAIL kill, FLuc act counter, Platelet DG rel, FLuc inh counter)
COc1cc(C(=O)Nc2cc(-c3nc4cc(C)ccc4o3)ccc2C)cc(OC)c1OC	FLuc inh counter 51
COC(=O)c1ccc(-c2nc(-c3cccs3)no2)cc1	TRAIL sens C8 58.3, FLuc inh counter 71.9 (no result: Platelet DG rel)
O=C(Nc1nccs1)c1csc([C@H]2C[C@H](O)[C@@H](CO)O2)n1	none (no result: PPC-1+TRAIL kill, FLuc act counter, Platelet DG rel, FLuc inh counter)
OC(CSc1nnnn1-c1ccccc1)Cn1c2ccccc2c2ccccc21 (stereo not drawn)	none (no result: PPC-1+TRAIL kill, FLuc act counter, Platelet DG rel, FLuc inh counter)
CC(=O)Nc1c(O)[nH]c2ccccc12	none
COc1cc(/C=N/Nc2nc(N3CCCC3)nc(N3CCCC3)n2)ccc1O	none
COc1cccc(N=Nc2ccc(O)c3ncccc23)c1	none (no result: PPC-1+TRAIL kill, FLuc act counter, FLuc inh counter)
O=C(CCN1C(=O)c2ccccc2S1(=O)=O)Nc1cc(Cl)ccc1Cl	none (no result: PPC-1+TRAIL kill, FLuc act counter, FLuc inh counter)
COc1ccc(Cc2nc3ccc(C(=O)NCCc4ncccc4C)cc3o2)cc1OC	none (no result: PPC-1+TRAIL kill, FLuc act counter, Platelet DG rel, FLuc inh counter)
C(=N\Nc1nc2ccccc2s1)/c1ccco1	FLuc inh counter 62
CC(C)(C)c1ccc(C(=O)Nc2ccc(CC(=O)O)cc2)o1	FLuc inh counter 51
CC(=O)Nc1ccc(CNc2nc(NC(C)C)nc3cc(-c4ccccc4)sc23)cc1	none (no result: PPC-1+TRAIL kill, FLuc act counter, Platelet DG rel, FLuc inh counter)
CC1(C(=O)NS(=O)(=O)c2cccc(Cl)c2)CCN1C(=O)C1(c2ccccc2)CC1 (stereo not drawn)	none (no result: PPC-1+TRAIL kill, FLuc act counter, Platelet DG rel, FLuc inh counter)
Cc1ccc(CSc2nnc(-c3ccncc3)n2C)cc1	none
CCC(=O)Nc1ccc2oc(-c3cccc(C)c3)nc2c1	TRAIL sens C8 60, FLuc inh counter 71 (no result: Platelet DG rel)
C[C@H]1CN([C@@H](C)CO)S(=O)(=O)c2ccc(C#Cc3cccnc3)cc2O[C@@H]1CN(C)C(=O)Nc1ccc2c(c1)OCO2	none (no result: PPC-1+TRAIL kill, FLuc act counter, Platelet DG rel, FLuc inh counter)
CC(=O)Nc1sc(C)c(C)c1C(=O)OCC(=O)N(CC(C)C)c1c(N)n(Cc2ccccc2)c(=O)[nH]c1=O	TRAIL sens C8 95 (no result: PPC-1+TRAIL kill, FLuc act counter, FLuc inh counter)
C=CCNc1nc(NCc2ccc(NC(C)=O)cc2)c2sc(-c3ccccc3)cc2n1	TRAIL sens C8 64 (no result: PPC-1+TRAIL kill, FLuc act counter, Platelet DG rel, FLuc inh counter)
CC(C)C#Cc1cnc2c(c1)C(=O)N([C@@H](C)CO)C[C@@H](C)[C@H](CN(C)Cc1cccc(F)c1)O2	none (no result: PPC-1+TRAIL kill, FLuc act counter, Platelet DG rel, FLuc inh counter)
Cc1ccc(C(=O)Oc2ccc(C(=O)COC(=O)c3cnccn3)cc2)cc1	TRAIL sens C8 51
COc1cccc(-c2nc3ccccc3c(=O)o2)c1	FLuc inh counter 52
COCCN(CCOC)Cc1cc(=O)oc2ccccc12	none (no result: PPC-1+TRAIL kill, FLuc act counter, Platelet DG rel, FLuc inh counter)

Assay outcomes: PubChem BioAssay, several laboratories
